Test [1] deals with T1, D(2) dopamine receptor (Rattus norvegicus, UniProt P61169). In words: In vitro ability to inhibit the binding of [3H]spiperone to dopamine receptor D2 in rat striatal membranes. The format is cell membranes, Membrane.
In test [2] the target is T1, D(2) dopamine receptor. In words: Inhibition of [3H]raclopride binding to rat striatal membrane Dopamine receptor D2.
Test [3] concerns Rattus norvegicus. In words: Evaluated in vitro for antipsychotic activity (stereotypies) for the block of apomorphine induced response after ip administration 60 min prior to apomorphine (1 mg/kg sc). The class given is functional. In short, it runs like this:
(§1)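 Male Sprague-Dawley rats (270–325 g) received compound ip, in saline or in acetic acid plus distilled water, 60 min before apomorphine HCl (1 mg/kg sc, neck). Hyperactivity and stereotypies were scored 5, 20, 40 and 60 min after apomorphine.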

The subject of test [4] is Rattus norvegicus. In words: Evaluated in vitro for antipsychotic activity (hyperactivity) for the block of apomorphine induced response after ip administration 60 min prior to apomorphine (1 mg/kg sc). The class given is functional. The method, boiled down: as §1
Test [5] concerns Rattus norvegicus. In words: Catalepsy interval defined as the time required for both fore limbs to be removed from the bar when administered intraperitoneally. To be noted: ip. The class given is functional. In short, it runs like this:
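Rats given test compound ip, then tested on a horizontal bar (1.5 cm diameter, 7 cm above cage floor) at 20, 40, 60, 90, 120 and 240 min after injection. A saline control group was tested the same way. An animal counted as cataleptic if it held ≥ 15 s. The proportion cataleptic at each dose gave dose-response curves, and ED50 came from probit analysis.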

In test [6] the test system is Rattus norvegicus. In words: Dose which blocks the hypothermic effect of apomorphine by 50% against Sprague-Dawley rats when administered intraperitoneally. The format is functional. To be noted: ip. In short, it runs like this:
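Sprague-Dawley rats (n = 6 per group) were pretreated ip with saline or compound 60 min before apomorphine HCl (1 mg/kg sc). Core temperature was taken by rectal probe before dosing, before apomorphine and 15 min after it. Mean changes were expressed as percent of control.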

T1 sequence (P61169 whole entry): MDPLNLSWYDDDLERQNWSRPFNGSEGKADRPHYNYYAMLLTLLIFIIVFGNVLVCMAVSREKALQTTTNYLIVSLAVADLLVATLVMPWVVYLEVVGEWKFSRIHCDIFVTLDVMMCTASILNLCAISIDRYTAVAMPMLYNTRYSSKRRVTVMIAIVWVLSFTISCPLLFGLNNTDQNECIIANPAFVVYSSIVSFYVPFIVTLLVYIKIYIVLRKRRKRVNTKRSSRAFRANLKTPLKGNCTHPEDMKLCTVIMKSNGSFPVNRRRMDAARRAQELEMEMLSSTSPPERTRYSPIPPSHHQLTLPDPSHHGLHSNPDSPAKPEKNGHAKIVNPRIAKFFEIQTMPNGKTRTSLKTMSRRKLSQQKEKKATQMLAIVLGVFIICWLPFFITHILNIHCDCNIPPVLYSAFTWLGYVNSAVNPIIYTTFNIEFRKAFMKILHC

By IC50 is commonly meant the concentration at which inhibition is half-maximal. The compound `CCc1cc(OC)c(OC)c(C(=O)NC[C@@H]2CCCN2CC)c1OC` yielded an IC50 on D(2) dopamine receptor [1] of 820 nM.
By Ki is commonly meant a measure of affinity in units of concentration, obtained from inhibition or displacement. As a reminder, the ED50 is the midpoint of the dose-response relation. The low end stands for greater potency, the high end for weaker potency. On D(2) dopamine receptor [2], `CCN1CCC[C@H]1CNC(=O)c1c(O)c(OC)cc(Br)c1OC` had a Ki of 8.38 nM. This compound also showed an IC50 on D(2) dopamine receptor [1] of 67 nM. Also, the ED50 worked out at 12 µmol/kg in the test with Rattus norvegicus [3] and 1.3 µmol/kg in the test with Rattus norvegicus [4].
As to `CCN1CCC[C@H]1CNC(=O)c1c(O)ccc(O)c1OC`, on D(2) dopamine receptor [1], the IC50 is 56 nM.
Consider `CCN1CCC[C@H]1CNC(=O)c1c(O)c(Cl)cc(OC)c1OC`, for which the Ki at D(2) dopamine receptor [2] amounted to 0.087 nM. This compound came in with an IC50 at D(2) dopamine receptor [1] of 1.7 nM.
`CCN1CCC[C@H]1CNC(=O)c1c(N)c(Br)cc(OC)c1OC`: at D(2) dopamine receptor [1], the IC50 amounted to 21 nM.
`C=CCN1CCC[C@H]1CNC(=O)c1c(O)c(OC)cc(Br)c1OC` registered an IC50 at D(2) dopamine receptor [1] of 44 nM.
`CCCc1cc(OC)c(OC)c(C(=O)NC[C@@H]2CCCN2CC)c1O.O=C(O)/C(O)=C(\O)C(=O)O` returned a Ki on D(2) dopamine receptor [2] of 0.023 nM.
On to `CCN1CCC[C@H]1CNC(=O)c1c(OC)ccc(OC)c1O`, for which the IC50 on D(2) dopamine receptor [1] was determined as 205 nM.
At D(2) dopamine receptor [1], `CCc1cc(OC)c(O)c(C(=O)NC[C@@H]2CCCN2CC)c1OC` came in with an IC50 of 19 nM.
Take `CCN1CCC[C@H]1CNC(=O)c1c(O)c(OC)cc(Cl)c1OC`: the IC50 on D(2) dopamine receptor [1] was 71 nM.
The compound `CCN1CCC[C@H]1CNC(=O)c1c(OC)c(Br)cc(OC)c1OC` yielded an IC50 on D(2) dopamine receptor [1] of 1750 nM.
Still for that read-out and setting: under `CCN1CCC[C@H]1CNC(=O)c1c(OC)c(Cl)cc(OC)c1OC` stands 420 nM.
For the compound `CCc1cc(OC)c(OC)c(C(=O)NC[C@@H]2CCCN2CC)c1O`, the Ki at D(2) dopamine receptor [2] stood at 0.033 nM. The compound also returned an IC50 on D(2) dopamine receptor [1] of 0.77 nM.
The compound `CCCc1cc(OC)c(OC)c(C(=O)NC[C@@H]2CCCN2CC)c1OC` came in with an IC50 on D(2) dopamine receptor [1] of 2960 nM.
Turning to `CCN1CCC[C@@H]1CNC(=O)c1c(O)c(OC)cc(Br)c1OC`, at D(2) dopamine receptor [1], the IC50 was 6170 nM.
Regarding `CCN1CCC[C@@H]1CNC(=O)c1c(O)c(Br)cc(OC)c1OC`, the Ki at D(2) dopamine receptor [2] is 6.54 nM. At D(2) dopamine receptor [1], this compound showed an IC50 of 79 nM. The ED50 is 5.3 µmol/kg in the test with Rattus norvegicus [3] and 12.6 µmol/kg in the test with Rattus norvegicus [4].
Consider `CCN1CCC[C@H]1CNC(=O)c1c(O)ccc(OC)c1OC`, for which the affinity on D(2) dopamine receptor [2], expressed as Ki, was 0.75 nM.
On to `CCN1CCC[C@H]1CNC(=O)c1c(O)c(Br)cc(N)c1OC`, for which, on D(2) dopamine receptor [1], the IC50 is 33 nM.
Still for that read-out and setting: under `CCN1CCC[C@H]1CNC(=O)c1c(O)c(Br)cc(O)c1OC` stands 1.9 nM.
In turn, `CCN1CCC[C@H]1CNC(=O)c1c(O)c(Br)cc(OC)c1OC` returned a Ki at D(2) dopamine receptor [2] of 0.064 nM. Besides, the ED50 turned out to be 0.14 µmol/kg in the test on Rattus norvegicus [5] and 0.005 µmol/kg in the test with Rattus norvegicus [6].
`CCc1cc(Cl)c(OC)c(C(=O)NC[C@@H]2CCCN2CC)c1O` [ETICLOPRIDE]: the ED50 stood at 0.19 µmol/kg with Rattus norvegicus [3], 0.74 µmol/kg in the test on Rattus norvegicus [5], 0.09 µmol/kg with Rattus norvegicus [6] and 0.015 µmol/kg in the test on Rattus norvegicus [4].
As for `O=C(CCCN1CCC(O)(c2ccc(Cl)cc2)CC1)c1ccc(F)cc1` [HALOPERIDOL], the ED50 in the test on Rattus norvegicus [3] was 0.27 µmol/kg; in the test on Rattus norvegicus [5] it was 0.9 µmol/kg; in the test on Rattus norvegicus [6], 0.35 µmol/kg; in the test with Rattus norvegicus [4] it was 0.37 µmol/kg.
For `CCN1CCC[C@H]1CNC(=O)c1cc(S(N)(=O)=O)ccc1OC` [LEVOSULPIRIDE], in that order: 290 µmol/kg, 280 µmol/kg, 8 µmol/kg and 55 µmol/kg.
As to `CCN1CCC[C@H]1CNC(=O)c1c(O)c(Cl)cc(Cl)c1OC` [RACLOPRIDE], the ED50 with Rattus norvegicus [5] was determined as 11 µmol/kg; in the test on Rattus norvegicus [6], 0.2 µmol/kg.

The record behind these values is ChEMBL document CHEMBL1125080, “Potential antipsychotic agents 5. Synthesis and antidopaminergic properties of substituted 5,6-dimethoxysalicylamides and related compounds” (J Med Chem, 1990).
